From ChEMBL document CHEMBL3102784, “Salicylanilide diethyl phosphates: synthesis, antimicrobial activity and cytotoxicity” (Bioorg Med Chem, 2014)
Values after ≈ are worked out from the molar mass of the structure shown. Active and inactive are the calls of the source. No cut-off for these calls is given here.

How the values were obtained:
[1] = test system: Mycobacterium kansasii; assay: Antimycobacterial activity against Mycobacterium kansasii My 235/80 after 21 days; assay type: functional; conditions: My 235/80, 504 h
How it was run: (§1)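 Micromethod MIC in Šula's semisynthetic medium at 37 °C. Compounds added in DMSO at 1000 down to 0.032 µmol/L. Isoniazid standard in sterile water at 0.5–250 µmol/L. Inocula: H37Rv 10^3, M. avium 10^5, M. kansasii 10^4. Read at 14 and 21 d, plus 7 d for M. kansasii.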

[2] = test system: Nakaseomyces glabratus; assay: Antifungal activity against Candida glabrata 20/I at 500 micromol/L after 24 to 48 hrs by broth microdilution method; assay type: functional, organism-based
How it was run: (§2)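 Broth microdilution in RPMI 1640 with glutamine, fluconazole as reference. For yeasts, MIC is ≥80% growth reduction (IC80) versus control. For filamentous fungi, the value is expressed as IC50. Readings at 24 and 48 h.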

[3] = test system: Pichia kudriavzevii; assay: Antifungal activity against Candida krusei E28 after 24 hrs by broth microdilution method; assay type: functional; conditions: E28, 24 h; how it was run: as §2
[4] = test system: Trichophyton mentagrophytes; assay: Antifungal activity against Trichophyton mentagrophytes 445 after 72 hrs by broth microdilution method; assay type: functional; conditions: Trichophyton mentagrophytes, 445, 72 h
How it was run: (§3)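 Filamentous dermatophyte tested by broth microdilution in RPMI 1640 with glutamine, fluconazole as reference. Value expressed as IC50 relative to growth control. Read at 72 and 120 h.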

[5] = test system: Candida albicans; assay: Antifungal activity against Candida albicans ATCC 44859 after 24 hrs by broth microdilution method; assay type: functional; conditions: ATCC 44859, 24 h; how it was run: as §2
[6] = test system: Mycobacterium avium; assay: Antimycobacterial activity against isoniazid, rifampicin, ethambutol and ofloxacin-resistant Mycobacterium avium My 330/88 after 14 days; assay type: functional; conditions: My 330/88, 336 h; how it was run: as §1
[7] = test system: Klebsiella pneumoniae; assay: Antibacterial activity against ESBL-positive Klebsiella pneumoniae J 14368/08 at 500 micromol/L after 24 to 48 hrs by broth microdilution method; assay type: functional, organism-based
How it was run: (§4)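 Broth microdilution in Mueller–Hinton broth, compounds dissolved in DMSO, tested over a dilution series from 500 downward. MIC taken as ≥95% growth reduction (IC95) versus drug-free control. Benzylpenicillin comparator. Readings at 24 and 48 h.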

[8] = test system: Candida tropicalis; assay: Antifungal activity against Candida tropicalis 156 at 500 micromol/L after 24 to 48 hrs by broth microdilution method; assay type: functional, organism-based; how it was run: as §2
[9] = test system: Mycobacterium kansasii; assay: Antimycobacterial activity against Mycobacterium kansasii My 235/80 after 14 days; assay type: functional; conditions: My 235/80, 336 h; how it was run: as §1
[10] = test system: Staphylococcus aureus; assay: Antibacterial activity against methicillin-resistant Staphylococcus aureus H 5996/08 after 48 hrs by broth microdilution method; assay type: functional; conditions: H 5996/08, 48 h; how it was run: as §4
[11] = test system: Lichtheimia corymbifera; assay: Antifungal activity against Absidia corymbifera 272 after 24 hrs by broth microdilution method; assay type: functional; conditions: Lichtheimia corymbifera, 272, 24 h; how it was run: as §2
[12] = test system: Mycobacterium kansasii; assay: Antimycobacterial activity against Mycobacterium kansasii 6509/96 after 7 days; assay type: functional; conditions: 6509/96, 168 h; how it was run: as §1
[13] = test system: Aspergillus fumigatus; assay: Antifungal activity against Aspergillus fumigatus 231 after 48 hrs by broth microdilution method; assay type: functional; conditions: Aspergillus fumigatus, 231, 48 h; how it was run: as §2
[14] = test system: Trichophyton mentagrophytes; assay: Antifungal activity against Trichophyton mentagrophytes 445 after 120 hrs by broth microdilution method; assay type: functional; conditions: Trichophyton mentagrophytes, 445, 120 h; how it was run: as §3
[15] = test system: Candida albicans; assay: Antifungal activity against Candida albicans ATCC 44859 after 48 hrs by broth microdilution method; assay type: functional; conditions: ATCC 44859, 48 h; how it was run: as §2
[16] = test system: Mycobacterium kansasii; assay: Antimycobacterial activity against Mycobacterium kansasii My 235/80 after 7 days; assay type: functional; conditions: My 235/80, 168 h; how it was run: as §1
[17] = test system: Mycobacterium kansasii; assay: Antimycobacterial activity against Mycobacterium kansasii 6509/96 after 21 days; assay type: functional; conditions: 6509/96, 504 h; how it was run: as §1
[18] = test system: Staphylococcus epidermidis; assay: Antibacterial activity against Staphylococcus epidermidis H 6966/08 after 24 hrs by broth microdilution method; assay type: functional; conditions: H 6966/08, 24 h; how it was run: as §4
[19] = test system: Mycobacterium tuberculosis; assay: Antimycobacterial activity against Mycobacterium tuberculosis H37Rv My 331/88 after 14 days; assay type: functional; conditions: H37Rv My 331/88, 336 h; how it was run: as §1
[20] = test system: Aspergillus fumigatus; assay: Antifungal activity against Aspergillus fumigatus 231 after 24 hrs by broth microdilution method; assay type: functional; conditions: Aspergillus fumigatus, 231, 24 h; how it was run: as §2
[21] = test system: Trichosporon asahii; assay: Antifungal activity against Trichosporon asahii 1188 after 48 hrs by broth microdilution method; assay type: functional; conditions: Trichosporon asahii, 1188, 48 h; how it was run: as §2
[22] = test system: Klebsiella pneumoniae; assay: Antibacterial activity against Klebsiella pneumoniae D 11750/08 at 500 micromol/L after 24 to 48 hrs by broth microdilution method; assay type: functional, organism-based; how it was run: as §4
[23] = test system: Staphylococcus epidermidis; assay: Antibacterial activity against Staphylococcus epidermidis H 6966/08 after 48 hrs by broth microdilution method; assay type: functional; conditions: H 6966/08, 48 h; how it was run: as §4
[24] = test system: Mycobacterium kansasii; assay: Antimycobacterial activity against Mycobacterium kansasii 6509/96 after 14 days; assay type: functional; conditions: 6509/96, 336 h; how it was run: as §1
[25] = test system: Staphylococcus aureus; assay: Antibacterial activity against Staphylococcus aureus CCM 4516/08 after 24 hrs by broth microdilution method; assay type: functional; conditions: CCM 4516/08, 24 h; how it was run: as §4
[26] = test system: Staphylococcus aureus; assay: Antibacterial activity against methicillin-resistant Staphylococcus aureus H 5996/08 after 24 hrs by broth microdilution method; assay type: functional; conditions: H 5996/08, 24 h; how it was run: as §4
[27] = test system: Mycobacterium avium; assay: Antimycobacterial activity against isoniazid, rifampicin, ethambutol and ofloxacin-resistant Mycobacterium avium My 330/88 after 21 days; assay type: functional; conditions: My 330/88, 504 h; how it was run: as §1
[28] = test system: Trichosporon asahii; assay: Antifungal activity against Trichosporon asahii 1188 after 24 hrs by broth microdilution method; assay type: functional; conditions: Trichosporon asahii, 1188, 24 h; how it was run: as §2
[29] = test system: Staphylococcus aureus; assay: Antibacterial activity against Staphylococcus aureus CCM 4516/08 after 48 hrs by broth microdilution method; assay type: functional; conditions: CCM 4516/08, 48 h; how it was run: as §4
[30] = test system: Enterococcus sp.; assay: Antibacterial activity against Enterococcus sp. J 14365/08 at 500 micromol/L after 24 to 48 hrs by broth microdilution method; assay type: functional, organism-based; how it was run: as §4
[31] = test system: Pseudomonas aeruginosa; assay: Antibacterial activity against Pseudomonas aeruginosa CCM 1961 at 500 micromol/L after 24 to 48 hrs by broth microdilution method; assay type: functional, organism-based; how it was run: as §4
[32] = test system: Mycobacterium tuberculosis; assay: Antimycobacterial activity against Mycobacterium tuberculosis H37Rv My 331/88 after 21 days; assay type: functional; conditions: H37Rv My 331/88, 504 h; how it was run: as §1
[33] = test system: HepG2; assay: Cytotoxicity against human HepG2 cells after 24 hrs by CellTiter assay; assay type: cell-based; conditions: HepG2, 24 h
How it was run: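 HepG2 cells (passage 27–33) in MEM with 10% FBS, L-glutamine and NEAA, seeded at 1×10^4 per well. Treated next day with compounds at 0.1–100 µM (or 0.1–25 µmol/L), triplicates, <1% DMSO, for 24 h at 37 °C, 5% CO2. MTS reagent added for 2 h, absorbance read at 490 nm. IC50 taken against untreated (100%) and 10% DMSO (0%) controls.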

[34] = test system: Pichia kudriavzevii; assay: Antifungal activity against Candida krusei E28 after 48 hrs by broth microdilution method; assay type: functional; conditions: E28, 48 h; how it was run: as §2
[35] = test system: Lichtheimia corymbifera; assay: Antifungal activity against Absidia corymbifera 272 after 48 hrs by broth microdilution method; assay type: functional; conditions: Lichtheimia corymbifera, 272, 48 h; how it was run: as §2
[36] = test system: Escherichia coli; assay: Antibacterial activity against Escherichia coli CCM 4517 at 500 micromol/L after 24 to 48 hrs by broth microdilution method; assay type: functional, organism-based; how it was run: as §4

SMILES: CCOP(=O)(OCC)Oc1ccc(Cl)cc1C(=O)Nc1cccc(C(F)(F)F)c1
- MIC [1]: 8 µM (≈ 3.61 µg/mL)
- Activity [2]: inactive
- MIC80 [3]: > 500 µM
- MIC50 [4]: > 500 µM
- MIC80 [5]: > 500 µM
- MIC [6]: 16 µM (≈ 7.23 µg/mL)
- Activity [7]: inactive
- Activity [8]: inactive
- MIC [9]: 8 µM (≈ 3.61 µg/mL)
- MIC95 [10]: 500 µM (≈ 226 µg/mL)
- MIC50 [11]: > 500 µM
- MIC [12]: 8 µM (≈ 3.61 µg/mL)
- MIC50 [13]: > 500 µM
- MIC50 [14]: > 500 µM
- MIC80 [15]: > 500 µM
- MIC [16]: 8 µM (≈ 3.61 µg/mL)
- MIC [17]: 8 µM (≈ 3.61 µg/mL)
- MIC95 [18]: 250 µM (≈ 113 µg/mL)
- MIC [19]: 2 µM (≈ 0.904 µg/mL)
- MIC50 [20]: > 500 µM
- MIC80 [21]: > 500 µM
- Activity [22]: inactive
- MIC95 [23]: > 500 µM
- MIC [24]: 8 µM (≈ 3.61 µg/mL)
- MIC95 [25]: > 500 µM
- MIC95 [26]: 500 µM (≈ 226 µg/mL)
- MIC [27]: 16 µM (≈ 7.23 µg/mL)
- MIC80 [28]: > 500 µM
- MIC95 [29]: > 500 µM
- Activity [30]: inactive
- Activity [31]: inactive
- MIC [32]: 2 µM (≈ 0.904 µg/mL)
- IC50 [33]: 5.68 µM
- MIC80 [34]: > 500 µM
- MIC50 [35]: > 500 µM
- Activity [36]: inactive

SMILES: CCOP(=O)(OCC)Oc1ccc(Br)cc1C(=O)Nc1cccc(C(F)(F)F)c1
- MIC [1]: 8 µM (≈ 3.97 µg/mL)
- Activity [2]: inactive
- MIC80 [3]: > 500 µM
- MIC50 [4]: 62.5 µM (≈ 31 µg/mL)
- MIC80 [5]: > 500 µM
- MIC [6]: 16 µM (≈ 7.94 µg/mL)
- Activity [7]: inactive
- Activity [8]: inactive
- MIC [9]: 4 µM (≈ 1.98 µg/mL)
- MIC95 [10]: 15.6 µM (≈ 7.75 µg/mL)
- MIC50 [11]: > 500 µM
- MIC [12]: 4 µM (≈ 1.98 µg/mL)
- MIC50 [13]: > 500 µM
- MIC50 [14]: 62.5 µM (≈ 31 µg/mL)
- MIC80 [15]: > 500 µM
- MIC [16]: 4 µM (≈ 1.98 µg/mL)
- MIC [17]: 8 µM (≈ 3.97 µg/mL)
- MIC95 [18]: 7.81 µM (≈ 3.88 µg/mL)
- MIC [19]: 2 µM (≈ 0.992 µg/mL)
- MIC50 [20]: > 500 µM
- MIC80 [21]: > 500 µM
- Activity [22]: inactive
- MIC95 [23]: 7.81 µM (≈ 3.88 µg/mL)
- MIC [24]: 8 µM (≈ 3.97 µg/mL)
- MIC95 [25]: 7.81 µM (≈ 3.88 µg/mL)
- MIC95 [26]: 15.6 µM (≈ 7.75 µg/mL)
- MIC [27]: 16 µM (≈ 7.94 µg/mL)
- MIC80 [28]: > 500 µM
- MIC95 [29]: 7.81 µM (≈ 3.88 µg/mL)
- Activity [30]: inactive
- Activity [31]: inactive
- MIC [32]: 2 µM (≈ 0.992 µg/mL)
- IC50 [33]: 1.84 µM
- MIC80 [34]: > 500 µM
- MIC50 [35]: > 500 µM
- Activity [36]: inactive
